Screening data as filed in PubChem BioAssay.
In the library only some 5.2% were active in any assay of this set; here they are far more common.
ZTA DNA inh: ZTA (EBV) inhibition in EBNA-1 counter-screen; P03206; ZTA-DNA binding, fluorescence polarization; inhibition, % at 11 µM; 320,000 compounds, 0.15% hits; AID 2234; in the data active means inhibition above about 33%
Target sequence (P03206 whole entry, looked up): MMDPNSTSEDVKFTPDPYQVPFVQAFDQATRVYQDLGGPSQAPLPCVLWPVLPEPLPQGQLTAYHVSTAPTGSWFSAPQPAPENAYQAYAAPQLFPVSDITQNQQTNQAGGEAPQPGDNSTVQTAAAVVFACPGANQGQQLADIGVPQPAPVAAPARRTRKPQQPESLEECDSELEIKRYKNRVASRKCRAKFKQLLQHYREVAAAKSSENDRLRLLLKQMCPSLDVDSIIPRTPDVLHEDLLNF
PfM18AAP inh: PfM18AAP inhibitors, malaria aminopeptidase, primary screen, biochemical, QFRET, recombinant enzyme; H-Glu-NHMec fluorogenic cleavage; inhibition, % at 7.35 µM; M18 aspartyl aminopeptidase (Plasmodium falciparum 3D7); AID 1822, 2009; 290,000 compounds, 1.2% hits;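 active means inhibition above the campaign mean inhibition over all tested compounds plus 3 SD, cut at about 28% in these data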;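 further: 0% = plate median of test compound wells and 100% = 2 mM ZnCl2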
EBNA-1 inhibitor: EBNA-1 DNA-binding inhibitors, primary screen, biochemical, fluorescence polarization. 300,000 compounds, 0.34% hits. AID 1950, 2009. inhibition, % at 14.8 µM; in the data active means inhibition above about 28%
NS3 helicase inh: inhibitors of HCV NS3 helicase, primary screen, biochemical, Cy5 molecular beacon fluorescence; Hepatitis C virus NS3 helicase; NS3 helicase DNA unwinding; inhibition, % at 10.9 µM; 290,000 compounds, 0.56% hits; AID 1800, 2009;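 active means inhibition above the mean of all tested compounds plus 3 SD, set per campaign, cut at about 35% in these data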;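 further: 0% = DMSO wells and 100% = thioflavine S control wells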
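System: NS3 helicase fragment of HCV / Schedule: 1 h at 25 °C / Control set: DMSO alone as 0% and 110 µM thioflavine S as 100% / Reagent: Cy5/quencher beacon DNA duplex and ATP to start / Technique: Cy5 fluorescence / Replication: singlicate / Evaluation: % inhibition of end-to-start signal ratio versus controls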
ALR inh: inhibitors of human ALR sulfhydryl oxidase, primary screen, biochemical, H2O2 detection, HRP-luminol luminescence, single point. FAD-linked sulfhydryl oxidase ALR (Homo sapiens), P55789. purified ALR, DTT oxidation. inhibition, % (no concentration beside the values). 290,000 compounds, 3.8% hits. AID 485317, 2010;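 active means mean replicate inhibition above about 79%, with every replicate also reaching it, limit read from the data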
Target sequence (P55789 whole entry, looked up): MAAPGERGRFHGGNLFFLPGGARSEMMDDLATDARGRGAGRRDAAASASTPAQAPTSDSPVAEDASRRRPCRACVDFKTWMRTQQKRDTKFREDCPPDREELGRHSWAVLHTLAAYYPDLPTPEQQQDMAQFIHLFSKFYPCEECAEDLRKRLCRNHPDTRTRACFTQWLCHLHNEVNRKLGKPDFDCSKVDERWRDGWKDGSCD
core dimer inh: inhibitors of HCV core protein dimerization, primary screen, biochemical, TR-FRET, high-throughput; TR-FRET GST/Flag-core106 dimerization, 1536-well; 300,000 compounds, 0.33% hits; inhibition, % at 5 µM;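 active means inhibition above the mean of all tested compounds plus 3 SD, set per screening campaign, cut at about 45% in these data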
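System: GST/Flag-tagged HCV core106 proteins. Incubation: compound-protein-antibody incubation 4 h at 22.5 °C. Technique: HTRF with 340 nm excitation, 617/671 nm emission. Medium: KF-containing HEPES buffer, pH 7.45, DTT, CHAPS, BSA. Read-out: inhibition (%) from 671 over 617 nm ratio. Also added: Eu(K)-anti-GST 90 ng/mL plus XL665-anti-Flag 1 µg/mL.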
Numbers without * were called inactive; · = no result given.

SMILES | ZTA DNA inh | PfM18AAP inh | EBNA-1 inhibitor | NS3 helicase inh | ALR inh | core dimer inh
CN(C(=O)CSc1ccc2c(c1)OCCO2)c1ccccc1 | · | · | · | · | 38 | ·
CCOC(=O)C1CCN(C(=O)CN(c2ccc(OC)cc2)S(=O)(=O)c2c(C)noc2C)CC1 | 23 | -3 | 17 | -4 | 89* | -1
Nn1c(SCC(=O)NC(=O)NCc2ccco2)nnc1-c1ccc(OC(F)F)cc1 | -3 | -1 | -1 | 2 | 2 | 79*
CCc1ccc(NC(=O)CCS(=O)(=O)c2ccc(Cl)cc2)cc1 | 0 | -3 | -1 | -4 | -3 | 3
CC(=O)c1ccc(NC(=O)CN2C(=O)/C(=C/C(C)=C/c3ccccc3)SC2=S)cc1 | · | -1 | · | 12 | · | ·
CCn1c(CSc2nc3ccccc3[nH]2)nc2cc(C(=O)O)ccc21 | 29 | -2 | 19 | 3 | 58 | 1
COC(=O)c1sc2ncn(N)c(=O)c2c1C | -15 | 4 | -7 | 6 | -5 | -3
Nc1ccc(-c2nc3cc(N)ccc3n2CCO)cc1 | -7 | 2 | 1 | 11 | 98* | -3
CC(C)NC(=S)NN(c1ccccc1)c1ccccc1 | -11 | 2 | 5 | 1 | 99* | -2
Cc1cccc(-c2nc(CS(=O)CC(=O)NC3CCCC3)c(C)o2)c1 (centres undefined) | · | 7 | · | 0 | · | ·
COc1ccc(-c2n[nH]c(=S)n2C2CCCCC2)cc1 | -17 | -8 | -6 | -4 | 89* | -2
CCn1c(CSCc2ccc(Cl)cc2)n[nH]c1=S | 0 | 14 | 0 | 6 | -3 | -3
C/C(=N\NC(=O)c1cccc(N/N=C(\C)c2ccncc2)c1)c1ccncc1 | -9 | 1 | 7 | -3 | 99* | 0
COc1cc2c(cc1OC)CN(C(=O)CN1CCN(S(=O)(=O)c3ccccc3Br)CC1)CC2 | 5 | 6 | -5 | 4 | -4 | 1
C=CCn1c(SCc2csc(-c3ccc(C)cc3)n2)nnc1-c1ccccc1OC | -1 | 1 | 2 | -25 | 99* | 5
OCCN(CCO)CC(O)CN(c1ccccc1)c1ccccc1 (centres undefined) | -2 | -9 | 2 | -4 | 99* | 1
Cc1nc2c3ccccc3nc(NNC(=O)CCC(=O)NCCN3CCN(c4ccccc4)CC3)n2n1 | -6 | 11 | 0 | 8 | 98* | 0
COc1cc(OC)cc(C(=O)NN2CCOCC2)c1 | -9 | 3 | 9 | 6 | -1 | 1
CC(C)(C)C(=O)Nc1sc2c(c1C#N)CCN(Cc1ccccc1)C2 | -7 | 29* | -2 | 20 | · | -7
O=C(/C=C/c1ccccc1O)c1ccco1 | 15 | 20 | 4 | 5 | · | 1
CCSc1nc2ccccc2c(=O)n1CCc1ccc(OC)c(OC)c1 | 4 | 3 | -10 | -7 | 3 | 5
O=C(NCC1CCCO1)c1onc(CSc2ccccc2)c1C(=O)O (centres undefined) | -5 | 0 | 4 | -1 | 1 | 12
CC(=O)Nc1ccc(SCC(=O)c2cc(C)ccc2C)cc1 | -26 | 2 | -4 | 10 | 98* | -18
COc1ccc(N=Nc2c(N)n[nH]c2N)cc1 | -10 | 9 | 9 | -13 | 78* | -21
CC/C(=N\NS(=O)(=O)c1ccc(C)cc1)c1ccco1 | 5 | -4 | 2 | 1 | 98* | 3
SMILES | ZTA DNA inh | PfM18AAP inh | EBNA-1 inhibitor | NS3 helicase inh | ALR inh | core dimer inh
O=C(O)CCC(=O)c1cccc2ccccc12 | 2 | -2 | -4 | -2 | -2 | -3
Cn1c(-c2ccc(F)cc2)cnc1NCc1cccc([N+](=O)[O-])c1 | -2 | 4 | -4 | -14 | 19 | -2
O=C(Nc1c[nH]c(=O)[nH]c1=O)c1cc([N+](=O)[O-])cc([N+](=O)[O-])c1 | -9 | -4 | -9 | 0 | -46 | -1
COc1cccc(Nc2c(F)c(F)c(F)c(F)c2C(=O)O)c1 | -12 | 5 | -15 | 1 | 99* | -6
Cc1cc(NS(=O)(=O)c2ccc(NC(=O)CSc3nc4ncc(Br)cc4[nH]3)cc2)nc(C)n1 | -7 | -19 | -4 | -6 | 99* | 3
O=C(NCc1ccccc1Cl)C1CCC(=O)N(CC2CCCCC2)C1 (centres undefined) | 9 | -5 | 8 | -5 | -3 | 1
CCCCCCN1CC(O)=C(c2nc3ccccc3[nH]2)C1=N | 6 | 0 | -1 | -8 | 5 | 1
Cc1c(NC(=S)N/N=C/c2ccc(N(C)C)cc2)c(=O)n(-c2ccccc2)n1C | 5 | 19 | -9 | 11 | 99* | -12
COc1ccc2nc(NC(=O)c3cccc(-c4cc5ccccc5oc4=O)c3)sc2c1 | 14 | -2 | 44* | 7 | -9 | 23
Cc1cc(C)nc(Nc2ccc(N3CCOCC3)cc2)n1 | -12 | -4 | 2 | -5 | 99* | -7
Cc1cc(=O)oc2cc(OCCSCCN3CCCCC3)ccc12 | 4 | 17 | 6 | -6 | 99* | -9
CCN(CC)c1ccc(/C=N/NC(=O)CNC(=O)C2COc3ccccc3O2)c(O)c1 (centres undefined) | -4 | 20 | -17 | 13 | 62 | -5
CCN(C(=O)COC(=O)/C=C/c1ccc(O)c(OC)c1)C1CCS(=O)(=O)C1 (centres undefined) | 5 | -7 | 6 | 5 | 98* | 1
O=C(c1ccc([N+](=O)[O-])s1)N1CCN(c2ccc(C(F)(F)F)cn2)CC1 | 4 | 4 | -12 | 12 | -25 | 22
COc1ccc(OC)c(NC(=O)Cn2cc(C=O)c3ccccc32)c1 | -16 | 5 | -8 | -9 | · | -1
O/N=C(\COc1ccccc1O)c1ccccc1 | -6 | 11 | 11 | -2 | 77* | -1
CC1CCC(NC(=O)CCN2C(=O)C3CC=CCC3C2=O)CC1 (centres undefined) | · | · | · | · | 1 | ·
O=[N+]([O-])c1cc(S(=O)(=O)C(F)(F)F)ccc1Sc1nc2ccccc2s1 | 1 | -1 | -11 | -7 | 98* | -4
O=C(COC(=O)c1cc([N+](=O)[O-])ccc1NCc1ccccc1)NC1CCCc2ccccc21 (centres undefined) | -4 | -4 | -18 | 5 | -3 | 59*
COCCn1c(SCC(=O)Nc2cccc(F)c2)nc2c(c1=O)SCC2 | 5 | -2 | -3 | -7 | 99* | -5
CCCCCCCNC(=O)C1(CC2CC(c3ccc(Cl)cc3)=NO2)CCN(C(=O)C2(C)CC2)CC1 (centres undefined) | 8 | -7 | 0 | -21 | -23 | 14
COc1ccccc1N1CCN(Cc2cc(=O)n3ccsc3n2)CC1 | 1 | 0 | 1 | 1 | 90* | 2
CCN(CC)c1ccc(/C=N/NC(=O)OC(C)(C)C)cc1 | -5 | 2 | 1 | -12 | 99* | -10
COc1ccc(-c2ccc(CCC(=O)O)n2CC(=O)Nc2ccccc2C)cc1 | 2 | 8 | -7 | 7 | · | -1
